Source: PubChem (several laboratories)
A selection: hits, their analogues and other compounds. The true share with any hit is near 1.9%.
697 NFkB inh: lowers PMA/ionomycin-induced NF-kB signal in 697 B cells. 697 B-cell NF-kB luciferase reporter, 16 h. inhibition, % at 4 µM. 330,000 tested, 0.33% active. AID 435022; in the data active = inhibition above about 35%
APP 5UTR inh: APP translation inhibition; 190,000 tested, 0.82% active; SH-SY5Y APP 5'UTR-luciferase reporter, luminescence; inhibition, % at 2 µM;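 active = inhibition above a set limit, derived from the sample mean plus 3 SD, cut at about 45% in these data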
aSyn UTR inh: MLPCN primary screen, SNCA 5' untranslated region | alpha-synuclein 5'UTR reporter, inhibitor activity | inhibition, % (tested at 7.5 µM) | 300,000 tested, 0.82% active | AID 1813; in the data active = inhibition above about 60%;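 note: H4 neuroglioblastoma cells stably carrying SNCA 5'UTR luciferase fusion; 0% = DMSO wells and 100% = positive control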
Hep lipid drop: hepatic lipid droplet formation modulation. AML12 mouse hepatocytes, oleate lipid droplets, BODIPY imaging. inhibition, % at 6.5 µM. 240,000 tested, 0.4% active;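 active = lipid droplet intensity inhibited by at least 50%, with more than 500 cells counted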
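Test system: AML12 hepatocytes (mouse); reagent: oleate loading, 100 µM; dosing: one dose, 6.5 µM compound; incubation: overnight exposure; signal: fluorescence imaging, 20x objective, two fields per well; read-out basis: % inhibition of corrected integrated BODIPY droplet signal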
TAG inh: reduces triacylglycerol accumulation in H9c2 cells | Nile Red lipid (TAG) fluorescence; cells loaded with 200 µM oleic acid | inhibition, % at 12.5 µM | 230,000 tested, 0.66% active | AID 651582;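 active = pattern-corrected inhibition of lipid staining of at least 50% with the nuclear-stain viability signal not falling by more than 50%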;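 note: 0% = DMSO wells and 100% = triacsin C control wells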
Jurkat NFkB inh: inhibitors of the PMA/ionomycin-induced NF-kB reporter in Jurkat cells | 330,000 tested, 0.53% active | inhibition, % at 4 µM | PMA/ionomycin-induced NF-kB luciferase reporter, luminescence | AID 435003; in the data active = inhibition above about 50%
Lipid drop inh: confirmation of inhibitors of hepatic lipid droplet formation; shares compounds with Hep lipid drop; AML12 mouse hepatocytes, BODIPY lipid droplet imaging; droplets induced with 100 µM oleic acid; inhibition, % at 5.2 µM; 870 tested, 65% active; AID 463183;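 active = inhibition of lipid droplet metric at least 50%, with more than 300 cells in each of four replicates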;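 note: plate controls were DMSO with oleic acid for no effect and 5 µM Triacsin-C for full effect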
AML12 tox img: toxic to AML12 mouse hepatocytes in counter-screen; 870 tested, 3% active; z-score at 5 µM; shares compounds with Hep lipid drop; DAPI nuclear morphology cytotoxicity imaging; active compounds read high; cells fed 100 µM oleate overnight; AID 463200; in the data active = z-score above about 6.3;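 note: compound exposure lasted overnight at 37 °C before fixation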
AML12 tox conf: confirmation of cytotoxicity in AML12 mouse hepatocytes; shares compounds with Hep lipid drop; AML12 mouse hepatocyte viability, ATP luminescence; cells loaded with 100 µM oleic acid; cytotoxicity, % at 50 µM; 530 tested, under 10 active; AID 463219;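 active = cytotoxicity above 50% in each of four replicates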;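 note: compound exposure lasted overnight at 37 °C before the ATP read; 0% = DMSO-treated cells and 100% = wells with no cells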
Numbers without * were called inactive; nt = no result given.

SMILES	697 NFkB inh	APP 5UTR inh	aSyn UTR inh	Hep lipid drop	TAG inh	Jurkat NFkB inh	Lipid drop inh	AML12 tox img	others
NC(=O)c1ccc(Oc2ccc3c(c2)CCC3)c([N+](=O)[O-])c1	-0.7	nt	10.6	-6.7	nt	-0.3	nt	nt
CCc1cc(SC#N)cc(CC)c1NC(=O)CCl	-10.5	10.1	-31.0	81.0*	nt	6.3	78.6*	1.85	AML12 tox conf=8.8
CC1(C(=O)NS(=O)(=O)c2cccc(Cl)c2)CCN1C(=O)C1(c2ccc(Cl)cc2)CCC1 (stereo unspecified)	nt	nt	nt	nt	4.9	nt	nt	nt
COc1ccc(C)cc1NC(=O)Nc1ccc(C(=O)N2CCCC2)cc1	7.2	nt	-63.7	69.5*	46.2	2.8	95.1*	0.296	AML12 tox conf=28.5
Cc1cnc(C(=O)Nc2ccc(F)cc2)cn1	-48.5	-53.6	-100.9	nt	nt	-42.8	nt	nt
Cc1cc(N2CCOCC2)n2nc(C)c(-c3ccc(Cl)cc3)c2n1	4.6	nt	-11.4	97.5*	nt	3.7	109.8*	0.255	AML12 tox conf=11.0
Cc1sc2ncnc(N3CCCCC3)c2c1C	-29.7	nt	21.5	-0.1	nt	-14.4	nt	nt
O=C(c1nn2c(C(F)(F)F)cc(-c3cccs3)nc2c1Cl)N1CCCc2ccccc21	5.8	13.5	77.7*	53.4*	nt	2.9	26.4	1.44
Cc1nc(=O)c(-c2ccccc2)c(C)n1-c1cccc(/C=C/C(=O)O)c1	-2.1	nt	15.3	nt	nt	-0.3	nt	nt
OC(c1ccccc1)c1nccc2ccccc12 (stereo unspecified)	6.0	3.3	1.8	-30.6	-5.5	-8.7	nt	nt
COc1n[nH]c(C(=O)Nc2cc(F)ccc2C)c1[N+](=O)[O-]	-9.0	-5.5	22.5	55.4*	nt	-3.3	9.2	-0.666
CCCCNC(=O)C1CCN(C(=O)Nc2ccc(C)cc2)CC1	-4.8	-42.2	2.7	61.5*	31.9	1.3	57.3*	0.845
Cc1nn2c(N3CCOCC3)cc(C(C)(C)C)nc2c1-c1ccc(Cl)cc1	-24.2	nt	-7.1	37.9	nt	3.0	nt	nt
Cc1cc(C)cc(NC(=O)CCC(=O)Nc2cc(C)on2)c1	1.7	7.5	-9.1	74.9*	nt	-1.8	71.1*	-1.25	AML12 tox conf=0.0
COC(=O)c1ccc(-c2noc(CN(C)CC3CCCCO3)n2)cc1 (stereo unspecified)	-63.3	-14.0	-35.7	50.5*	-13.7	-12.1	8.0	0.0572
CC1(C)N=C(N)N=C(N)N1c1ccc(OCC(=O)Nc2ccccc2)c(Cl)c1	nt	nt	nt	nt	3.9	nt	nt	nt
CCOc1ccc(CCNC(=O)Nc2cccc(OC)c2)cc1OCC	2.9	nt	-9.1	125.4*	nt	4.0	109.6*	-0.61	AML12 tox conf=9.0
COc1ccc(OCCNC(=O)C2(C)CCN2Cc2ccc3ccccc3c2)cc1 (stereo unspecified)	nt	nt	nt	nt	-2.9	nt	nt	nt
COCCN1C(=O)/C(=C/c2ccc(N3CCCC3)cc2C)SC1=S	8.2	-15.1	-41.1	104.6*	-201.7	-33.5	104.9*	-0.0796
CC(=O)c1cccc(N=Nc2c(-c3ccccc3)[nH]n(-c3ccccc3)c2=O)c1	-1.5	17.0	12.4	101.0*	nt	5.5	109.6*	-0.346	AML12 tox conf=-1.0
Cc1cc(N2CCN(C)CC2)n2nc(-c3ccc(Cl)cc3)nc2n1	10.0	nt	11.4	61.1*	nt	4.2	21.6	-0.265
CC(=O)c1ccc(S(=O)(=O)N2CCN(CC(=O)Nc3ccnn3C3CCCC3)CC2)cc1	nt	nt	nt	nt	-0.7	nt	nt	nt
CCCCC(=O)Nc1cc(OC)c(NC(=S)Nc2ccc(OC)cc2)cc1OC	nt	nt	nt	nt	13.7	nt	nt	nt
CC(=Cc1ccccc1)C=C1SC(=S)N(CCCC(=O)Nc2ccc(C(=O)O)cc2)C1=O	nt	nt	nt	nt	-6.9	nt	nt	nt
CSc1ccc(CN2CCN(C3CCCC3)C(CCO)C2)cc1 (stereo unspecified)	12.0	14.3	22.8	55.4*	-2.2	14.9	-3.4	-0.547
SMILES	697 NFkB inh	APP 5UTR inh	aSyn UTR inh	Hep lipid drop	TAG inh	Jurkat NFkB inh	Lipid drop inh	AML12 tox img	others
CNS(=O)(=O)c1ccc2nc(NC(=O)/C=C/c3ccco3)sc2c1	-11.5	-28.7	-230.3	4.7	5.9	-11.0	nt	nt
Cc1ccc(S(=O)(=O)N(C)C)cc1NC(=S)Nc1ccc2cn[nH]c2c1	8.9	-4.3	3.3	55.8*	3.3	7.8	24.8	-0.934
Cc1ccsc1CNC12CC3CC(CC(C3)C1)C2	-7.5	9.1	-21.9	-13.5	5.3	-16.7	nt	nt
Cc1cc2c(cc1C)CSC(c1ccc3ccccc3c1O)SC2	-100.2	-10.0	24.0	8.0	0.1	-10.2	nt	nt
CCC(CO)Nc1ncnc2c1cnn2-c1ccc(OC)cc1 (stereo unspecified)	-123.8	-148.0	-74.8	nt	-3.9	-91.2	nt	nt
Cc1ccc2[nH]c(C)c(CC(=O)NCc3ccccc3)c2c1	-4.7	nt	-11.2	71.8*	nt	0.4	68.2*	0.266	AML12 tox conf=8.3
COc1cc2c(cc1NC(=O)CSc1nc3ccc(C)cc3[nH]1)oc1ccccc12	1.4	0.6	15.4	52.1*	nt	-8.8	98.7*	-0.06
Cc1[nH]n(-c2ccccc2)c(=O)c1N=Nc1cccc(Cl)c1	-87.1	nt	-202.1	63.7*	nt	-78.3	100.6*	-0.0574	AML12 tox conf=0.4
CC(C)Oc1ccc(C(=O)NC2(C(F)(F)F)NC(=O)N(CCCc3ccccc3)C2=O)cc1 (stereo unspecified)	-46.8	9.9	25.8	13.9	nt	25.2	nt	nt
COc1cc(CC(=O)OCC(=O)N2C(C)CCCC2C)cc(OC)c1OC (stereo unspecified)	5.2	nt	-5.4	-7.1	nt	-6.9	nt	nt
CCCCCC(O)(c1ccc(OCC)cc1)C(CN1CCOCC1)c1ccccc1 (stereo unspecified)	17.3	nt	40.7	53.8*	nt	29.3	72.9*	0.218	AML12 tox conf=-8.2
O=C(O)C1(C(=O)O)CCC2(CCCCC2)CC1	nt	nt	nt	nt	-0.8	nt	nt	nt
CCNC(=O)C1(C)CCCN(C(=O)c2ccc(F)c(C)c2)C1 (stereo unspecified)	nt	nt	nt	nt	-10.4	nt	nt	nt
CCOc1cc2[nH]c(=O)n(CCCC(=O)N(C)Cc3ccccc3)c(=O)c2cc1OCC	9.9	-1.3	39.8	69.9*	30.1	1.5	107.2*	-0.476	AML12 tox conf=10.3
O=C(c1ccc(S(=O)(=O)Nc2cccc(C(F)(F)F)c2)cc1)N1CCOCC1	-2.0	nt	9.3	58.1*	6.4	-13.6	90.2*	0.612	AML12 tox conf=17.6
COc1ccc(NC(=O)c2sccc2C)cn1	-31.2	-23.3	-115.4	60.4*	15.1	-36.6	0.6	-0.172
